# Measurements reported in paper PMC9380907 (Analytica Chimica Acta, 2022).
# Legend:
# Type in all cases: binding
# Cu = conditions: SWV, n = 3
# Summary of the method: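 Au slides were cleaned by sonication in 20 wt% ethanolamine at about 50 °C, then dipped briefly in piranha. Probe 1 (2.5 μM) with 5 mM TCEP in 10 mM PBS pH 7.4 was assembled at 4 °C for 16 h, then backfilled with 1 mM 9-mercaptononanol for 3 h at RT. Cu was loaded with 10 μM CuCl2 for 30 min at RT. Cathepsin B was in 25 mM MES pH 5.0 and incubated at 37 °C. SWV was run in N2-purged 10 mM PBS pH 7.4 (SCE, Pt counter), with at least three independent repeats.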
# TGF = experiment: ITC of probe 2 with TGF; conditions: 25 °C
# Summary of the method: (§1)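 MicroCal ITC200 titrations at 25 °C: 38 consecutive injections at intervals of at least 120 s. All solutions were degassed beforehand. Heats of dilution, measured by titrating beyond saturation, were subtracted from each data set.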
# [1] = ITC of probe 2 with the label; conditions: 25 °C, 10 mM PBS pH 7.4, 0.5 mM probe 2 into 0.05 mM label
# Summary of the method: as §1
# ITC with heparin = conditions: 25 °C, 10 mM PBS pH 7.4
# Summary of the method: as §1
substance,measurement,setting,value
11-Mercaptoundecanoic acid (MUA)K-DAHKI-(ARKKAAKA)3VLVLVLVL [probe 1],Binding with Cu II ion,"Cu; surface immobilized probe 1, after cleavage by target enzyme (33 nM)",completely abolish the binding
same,Binding with Cu II ion,"Cu; surface immobilized probe 1, before enzyme cleavage",relatively strong binding
(MUA)K–FSHF-(ARKKAAKA)3VLVLVLVL [probe 2],Binding to target TGF,"TGF; 10 mM PBS pH 7.4, 0.5 mM probe 2 into 0.05 mM TGF",bind strongly
same,Binding with target TGF relative to label,"TGF; 10 mM PBS pH 7.4, comparison with label",stronger
same,Binding to label,[1],bind strongly
"TGF beta 1: transforming growth factor-beta 1, from R&D system",Interaction with heparin,ITC with heparin,weak interactions with heparin
